Test results: PubChem BioAssay
Activity calls are given as the source filed them.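 Rule for the calls, unless noted: active = a full or partial loss of lipid-probe fluorescence in the fish gall bladder, intestine or both, judged by eye; inactive = no fluorescence loss, or compound toxic to the fish.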

How the values were obtained:
[1] = inhibitors of TNFa-induced NFkB p65 translocation, primary screen, imaging, HUVEC, MLSMR starter and 10KST1 sets (AID 438;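 active = inhibition above 20% together with a positive visual image hit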;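 note: compound added about 3h40 before a 20 min TNFalpha stimulation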;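 for inhibition: signal is the nuclear over cytoplasmic p65 intensity ratio per well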); conditions: HUVEC TNFa-induced p65 nuclear translocation; cell count: measured here: nuclei count (cytotoxicity indicator), at 2.08 µM; inhibition: at 2 µM, stronger effect = higher value, 0% TNFa-plus-vehicle, 100% no-TNFa wells
[2] = inhibitors of E-selectin induction by TNFa, primary screen, imaging, HUVEC, immunofluorescence, MLSMR starter and 10KST1 sets (AID 487;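 active = visually confirmed hit in the image check and inhibition above 20%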;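 for inhibition: signal is fraction of cell area covered by stained E-selectin grains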;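 for nuclei count: 100% = median nuclei count of all wells on the same plate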); conditions: HUVEC TNFalpha-induced E-selectin immunofluorescence imaging, at 2 µM; inhibition: stronger effect = higher value; nuclei count: measured here: cell number, toxicity
[3] = DUSP6 inhibitors restoring Erk phosphorylation by chemical complementation, primary imaging in DUSP6-transfected HeLa (AID 609;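 active = compounds giving at least 50% inhibition in the cell-based MKP-3 phosphatase rescue imaging test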;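 for inhibition: phospho-Erk level distribution per well compared with pooled transfected vehicle control wells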); conditions: HeLa MKP-3 transfected, phospho-Erk imaging KS statistic, at 10 µM, cells stimulated with TPA for 15 min
[4] = biological target: Dual specificity protein phosphatase 6 (Homo sapiens) (UniProt Q16828); experiment: as above; conditions: HeLa MKP-3 transfected, phospho-Erk imaging KS statistic; at 10 µM; stronger effect = higher value; cells stimulated with TPA for 15 min
Chain of Dual specificity protein phosphatase 6 (Homo sapiens) (Q16828 whole entry, looked up): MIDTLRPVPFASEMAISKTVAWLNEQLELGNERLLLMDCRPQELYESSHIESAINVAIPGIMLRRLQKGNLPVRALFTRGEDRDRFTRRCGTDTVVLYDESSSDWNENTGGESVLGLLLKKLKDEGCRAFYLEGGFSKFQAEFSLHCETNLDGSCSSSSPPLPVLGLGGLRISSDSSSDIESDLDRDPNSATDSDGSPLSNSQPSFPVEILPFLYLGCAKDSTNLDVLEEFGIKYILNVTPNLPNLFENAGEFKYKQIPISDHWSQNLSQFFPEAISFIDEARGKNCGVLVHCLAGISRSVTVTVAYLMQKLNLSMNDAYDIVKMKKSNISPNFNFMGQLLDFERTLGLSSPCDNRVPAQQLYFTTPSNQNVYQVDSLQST

[5] = biological target: Voltage-gated potassium channel subunit beta-2 (Rattus norvegicus) (UniProt P62483); experiment: KvBeta enzyme negative modulators, primary screen, biochemical, NADPH fluorescence (AID 622;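 active = fluorescence slope higher than the sample average by over 3 SD, cut at about -0.22 in these data, passing the limit was not always enough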;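 note: slope of raw intensity against log time taken from 70 to 1610 s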); conditions: recombinant KvBeta, 4-cyanobenzaldehyde reduction, at 10 µM, stronger effect = higher value
Chain of Voltage-gated potassium channel subunit beta-2 (Rattus norvegicus) (P62483 whole entry, looked up): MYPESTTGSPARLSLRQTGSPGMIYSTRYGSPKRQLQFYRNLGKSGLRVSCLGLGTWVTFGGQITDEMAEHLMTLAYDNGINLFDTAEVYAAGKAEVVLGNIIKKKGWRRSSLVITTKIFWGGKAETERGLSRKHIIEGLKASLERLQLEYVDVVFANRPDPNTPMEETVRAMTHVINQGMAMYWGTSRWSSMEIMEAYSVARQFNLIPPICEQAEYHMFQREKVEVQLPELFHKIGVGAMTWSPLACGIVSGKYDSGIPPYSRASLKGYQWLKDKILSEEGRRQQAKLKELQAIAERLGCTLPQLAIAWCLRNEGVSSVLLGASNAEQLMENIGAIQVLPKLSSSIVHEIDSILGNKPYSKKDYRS

[6] = biological target: Voltage-gated potassium channel subunit beta-2 (Rattus norvegicus) (UniProt P62483); experiment: KvBeta positive modulators, primary screen, biochemical, NADPH fluorescence (AID 623;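 active = NADPH fluorescence slope more negative than the mean of all samples by about 3 SD, 99.7% confidence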;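 note: fluorescence intensity change per second fitted from 20 to 320 s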); conditions: Recombinant KvBeta, NADPH fluorescence decrease slope, 10 min; at 10 µM; stronger effect = lower value
[7] = biological target: Muscarinic acetylcholine receptor M4 (Homo sapiens) (UniProt P08173); experiment: compounds altering M4/GIRK thallium flux, either direction, primary screen, M4 allosteric agonist project, cell-based, HEK293 M4/GIRK, BTC-AM (AID 625;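 active = fluorescence slope after compound addition differing from the mean of all tested samples at 99.7% confidence, mostly higher but some lower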;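 note: thallium influx through GIRK channels coupled to M4 in HEK293 cells with BTC-AM dye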); conditions: at 10 µM, actives lie on both sides
Chain of Muscarinic acetylcholine receptor M4 (Homo sapiens) (P08173 whole entry, looked up): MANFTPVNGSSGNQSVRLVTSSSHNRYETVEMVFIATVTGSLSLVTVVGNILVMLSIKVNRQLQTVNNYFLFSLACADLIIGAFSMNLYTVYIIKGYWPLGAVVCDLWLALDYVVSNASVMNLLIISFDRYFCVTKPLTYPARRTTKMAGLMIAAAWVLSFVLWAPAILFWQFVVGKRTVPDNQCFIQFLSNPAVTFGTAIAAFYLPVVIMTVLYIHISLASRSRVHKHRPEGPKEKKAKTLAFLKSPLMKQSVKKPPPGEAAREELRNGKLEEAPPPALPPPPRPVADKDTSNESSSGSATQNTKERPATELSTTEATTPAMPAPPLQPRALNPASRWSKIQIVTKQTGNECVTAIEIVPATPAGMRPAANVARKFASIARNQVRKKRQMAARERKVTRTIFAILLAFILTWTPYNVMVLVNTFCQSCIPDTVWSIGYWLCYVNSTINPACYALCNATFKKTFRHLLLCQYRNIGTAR
Procedure, shortened: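 Assay system: HEK293 cells with M4 receptor and GIRK channels / Controls: carbachol and DMSO controls / Schedule: 1 h dye loading, 2 min kinetic read / Technique: kinetic fluorescence with BTC-AM dye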

[8] = inhibitors of larval lipid processing in zebrafish, primary screen, whole organism, PED6 fluorescence, gall bladder and intestine (AID 686); conditions: Zebrafish larvae PED6 lipid processing, fluorescence scoring; screened at 20 µM (by protocol);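 note: larvae 5 to 7 days old with five fish per well; signal comes from phospholipase A2 cleavage of quenched PED6 carried via bile; overnight exposure to compound and PED6 before scoring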
Procedure, shortened: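 Doses: 20 µM single dose. Test system: live zebrafish larvae aged 5-7 days, whole organism. Quantity: five larvae per well. Measured by: By-eye fluorescence microscopy. Reagent: ingested quenched lipid PED6 at 100 nM. Read-out: visual per-well fluorescence inhibition score. Times: overnight exposure of larvae to compound plus PED6.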

[9] = inhibitors of Chlamydomonas gravitaxis, primary screen, whole organism, Chlamydomonas reinhardtii, WT vs cilia-less mutant, absorbance, 96-well (AID 463189;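 active = inhibition at or above 50% relative to wild type and mutant plate controls; inactive = inhibition below 50%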;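 note: 0% = wild type cc124 cells in DMSO and 100% = ciliumless bld1 mutant cells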); conditions: OD600 absorbance, 2 days, at 10 µM, stronger effect = higher value
[10] = measured here: cell density z-score
[11] = measured here: nuclear c-Myc green intensity z-score
[12] = measured here: nuclear pErk red intensity z-score, stronger effect = higher value

SMILES	cell count [1]	inhibition [1]	inhibition [2]	nuclei count [2] [%]	z-score [3, 10]	z-score [3, 11]	z-score [3, 12]	inhibition [4]	fluorescence slope [5]	NADPH fluorescence slope [6]	fluorescence slope [7]	outcome [8]	inhibition [9]
Cn1cc(Cl)nc1C(O)c1ccccc1 (centres undefined)	629	-11% (inactive)	-61.5% (inactive)	174	0.432	-0.744	-0.497	-0.233% (inactive)	-0.481 (inactive)	-2.6e-05 (inactive)	0.00721 (inactive)	inactive	20.3% (inactive)
O=C1CCC(=O)N1c1nc2n(n1)C(c1ccccc1)C=C(c1ccc(Br)cc1)N2 (centres undefined)	369	3% (inactive)	-50% (inactive)	71.6	0.246	-0.538	-1.14	3.56% (inactive)	-0.374 (inactive)	-9.5e-05 (inactive)	0.0047 (inactive)	inactive	17.5% (inactive)
CC(NC(=O)Nc1nnc(C(F)(F)F)s1)(C(F)(F)F)C(F)(F)F	640	3.6% (inactive)	-157% (inactive)	149	-0.473	0.624	0.273	1.63% (inactive)	-0.465 (inactive)	-5.5e-05 (inactive)	0.00252 (inactive)	inactive; toxic	1.97% (inactive)
CCC(NC(=O)NC1=NCCS1)(C(F)(F)F)C(F)(F)F	772	2.9% (inactive)	-60% (inactive)	150	0.622	-0.646	0.179	20.2% (inactive)	-0.433 (inactive)	-7.2e-05 (inactive)	0.00527 (inactive)	inactive	-2.29% (inactive)
COC(=O)c1[nH]c2ccc(Cl)cc2c1NC(=O)C1CC1	489	-0.3% (inactive)	-43.6% (inactive)	120	-0.422	-0.0225	-0.572	-4.59% (inactive)	-0.451 (inactive)	-5.4e-05 (inactive)	0.00568 (inactive)	inactive	-10.7% (inactive)
COc1ccc(C(=O)CCN2CCCCCC2)cc1	387	-7.4% (inactive)	-32.1% (inactive)	148	-0.26	-0.113	-0.00775	5.42% (inactive)	-0.438 (inactive)	-0.000102 (inactive)	0.00485 (inactive)	inactive; toxic	-0.057% (inactive)
CC1=C(C#N)C(=O)OC(C)(C)C1	660	-3.9% (inactive)	-22.9% (inactive)	101	-2.1	0.204	-1.02	-1.98% (inactive)	-0.489 (inactive)	-7.4e-05 (inactive)	0.00496 (inactive)	inactive	-18.3% (inactive)
CC(Sc1ccc2ccccc2n1)C(=O)O (centres undefined)	709	-5.5% (inactive)	23% (inactive)	185	0.12	0.234	-0.321	7.21% (inactive)	-0.478 (inactive)	-9e-05 (inactive)	0.00615 (inactive)	inactive	-8.1% (inactive)
COC(=O)CC1=C(C(=O)OC)C(c2cccc(OCC(N)=O)c2)C(C#N)=C(N)O1 (centres undefined)	723	-1% (inactive)	-67.7% (inactive)	186	-1.4	0.109	1.84	27.5% (inactive)	-0.432 (inactive)	-7e-05 (inactive)	0.00612 (inactive)	inactive	12% (inactive)
CCc1nc2c(sc3nc(N4CCOCC4)c4c(c32)CC(C)(C)OC4)c(=O)o1	537	0.8% (inactive)	-123% (inactive)	140	-0.303	0.948	-1.15	3.42% (inactive)	-0.479 (inactive)	-8.3e-05 (inactive)	0.00481 (inactive)	inactive	-8.15% (inactive)
CC(C)COc1ccc(C(=O)NC(CC(C)C)C(=O)O)cc1 (centres undefined)	649	9.2% (inactive)	-19.5% (inactive)	84.1	-0.492	0.0237	0.136	-13.3% (inactive)	-0.484 (inactive)	-4.8e-05 (inactive)	0.00574 (inactive)	inactive	25.1% (inactive)
COCc1[nH]nc2c1C(c1ccc(OC)cc1)C(C#N)=C(N)O2 (centres undefined)	664	-8.1% (inactive)	0.4% (inactive)	142	-1.64	0.0391	-2.4	-4.27% (inactive)	-0.477 (inactive)	-6e-05 (inactive)	0.006 (inactive)	inactive	0.628% (inactive)
Cc1nn(C)cc1/C=N/n1nnnc1N	680	-10.2% (inactive)	-45.8% (inactive)	155	0.00474	-1.39	0.944	4.37% (inactive)	-0.487 (inactive)	-3.8e-05 (inactive)	0.00512 (inactive)	inactive	11.8% (inactive)
COc1ccc(-n2ncc3c(Nc4cccc(C)c4)ncnc32)cc1	629	-11.3% (inactive)	-122% (inactive)	182	1.43	1.07	-1.65	11.4% (inactive)	-0.319 (inactive)	-1.2e-05 (inactive)	0.00486 (inactive)	inactive	3.81% (inactive)
O=C(Nc1ccc(N2CCN(C(=O)c3ccccc3)CC2)c(Cl)c1)c1ccc(Br)o1	435	-6.8% (inactive)	-72.9% (inactive)	143	-0.73	0.543	-0.883	-7.28% (inactive)	-0.431 (inactive)	-2.9e-05 (inactive)	0.00435 (inactive)	inactive	117% (active)
CCOC(=O)CC(=O)CSc1nnc2sc3ccccc3n12	493	-14.5% (inactive)	27.3% (inactive)	174	0.311	0.752	-0.0836	3.97% (inactive)	-0.427 (inactive)	-3e-05 (inactive)	0.0062 (inactive)	inactive	6.97% (inactive)
COC(=O)CSCC(=O)Nc1cc2c(cc1C(C)=O)OCO2	333	-6.3% (inactive)	-95.3% (inactive)	76.4	0.0556	-1.11	1.67	-4.78% (inactive)	-0.452 (inactive)	1.5e-05 (inactive)	0.00475 (inactive)	inactive	22.6% (inactive)
CC1(C)Cc2c(C#N)c(OCC(=O)c3ccccc3)nc(-c3ccoc3)c2CO1	547	-9.6% (inactive)	14.2% (inactive)	98.1	0.66	-1.5	-0.876	-0.233% (inactive)	-0.465 (inactive)	2.6e-05 (inactive)	0.00542 (inactive)	inactive	56.8% (active)
